Experimental data reported in ChEMBL document CHEMBL1125727 (J Med Chem, 1991).

Key:
Format in all cases: functional, cell-based
[1] = test system: P388; assay: Percentage increase in lifespan of drug-related tumor bearing animals when heated at the optimal dose and tested in murine leukemia P388 cell lines.; settings: Mus musculus
Summary of the method: (§1)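 Mice inoculated intraperitoneally with 10⁶ P388 leukemia cells. Single drug dose on day 1 in 0.1 or 0.2 mL of 30% v/v ethanol/water. Optimal dose given in mg/kg. ILS is the percentage increase in lifespan at the optimal dose, with values above 20% taken as significant.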

[2] = test system: P388; assay: Optimal dose administered as a single dose by intraperitoneal inoculation of 10 X E6 murine leukemia P388 cell lines.; settings: Mus musculus; summary of the method: as §1
[3] = test system: UV4; assay: Hypersensitivity factor obtained from in vitro cytotoxicities against Chinese hamster ovary derived AA8 / UV4 cell lines; settings: Cricetulus griseus
Summary of the method: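 HF = IC50(AA8)/IC50(UV4). Both lines kept in Alpha MEM with 10% fetal calf serum and exposed to drug for 18 h, then washed three times and grown 72 h more. Density read by methylene blue. Each IC50 is the nominal concentration giving 50% of control density, with eight controls per plate.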

[4] = test system: P388; assay: In vitro cytotoxicity against murine leukemia P388 cell line.; settings: Mus musculus
Summary of the method: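 P388 cells kept in exponential growth in RPMI 1640 with 10% fetal calf serum. Log-phase cultures in 96-well plates with drug present throughout 72 h growth. Final density read by a modified MTT method. IC50 is the nominal concentration reducing cell density to 50% of control, with eight controls per plate.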

[5] = test system: CHO-AA8; assay: Compound was evaluated for in vitro cytotoxicities against Chinese hamster ovary derived AA8 cell lines.; settings: Cricetulus griseus
Summary of the method: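 AA8 cells kept in exponential growth in Alpha MEM with 10% fetal calf serum. Log-phase cultures in 96-well plates, drug exposure 18 h, ended by three washes with fresh medium, then 72 h further growth. Cell density read by methylene blue staining. IC50 is the nominal concentration reducing cell density to 50% of control, with eight controls per plate.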

CCN(CCCl)c1ccc(CCCNC(=O)c2ccc(NCCCc3ccc(N(CC)CCCl)cc3)c3cc4ccccc4nc23)cc1
ILS [1]: 25%
OD [2]: 45 mg/kg
HF [3]: 5.4
IC50 [4]: 0.29 µM
IC50 [5]: 1.5 µM

CCN(CCCl)c1ccc(SCCNC(=O)c2ccc(NCCSc3ccc(N(CC)CCCl)cc3)c3cc4ccccc4nc23)cc1
HF [3]: 7.4
IC50 [4]: 0.55 µM
IC50 [5]: 9.4 µM

CN(C)CCNC(=O)c1ccc(NCCCc2ccc(N(CCCl)CCCl)cc2)c2cc3ccccc3nc12
OD [2]: 13.3 mg/kg
HF [3]: 19
IC50 [4]: 0.06 µM
IC50 [5]: 0.21 µM

COc1cc(NS(C)(=O)=O)ccc1Nc1ccc(C(=O)NCCCc2ccc(N(CCCl)CCCl)cc2)c2nc3ccccc3cc12
ILS [1]: 26%
OD [2]: 65 mg/kg
HF [3]: > 50
IC50 [4]: 0.18 µM
IC50 [5]: > 4000 µM

O=C(O)CCCc1ccc(N(CCCl)CCCl)cc1 [CHLORAMBUCIL]
ILS [1]: 37%
OD [2]: 225 mg/kg
HF [3]: 58
